Read-outs that look alike come from different tables or passages of the source. Marks after values point to notes of the source that are not given here.
How the values were obtained:
[1] = assay type: in vivo, human; details: for half-life / AUC: human; for half-life / AUC / CL/F, mean (CV%): plasma; for half-life: oral; for AUC: po, AUCτ, mean (CV%), AUCτ = AUC24
[2] = healthy subjects, cited from earlier work
CH24H = details: CH24H‐knockout mice vs wild‐type controls; cited from earlier work
24HC levels in the brain = details: single oral administration in mice; cited from earlier work
[3] = test system: plasma 24S‐hydroxycholesterol (24HC); assay: Pharmacodynamics: time‐matched percentage change from baseline in plasma 24HC; assay type: in vivo, human
How it was run: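 Healthy adults (18-55 y, BMI 18-30 kg/m2), 6 active:2 placebo, double-blind; oral solution QD or BID after ≥8 h fast. 24HC by LC-MS/MS, validated 2.00-100 ng/mL. Time-matched % change from baseline; AUEC24/E24 for QD, AUEC12/E12 for BID.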

Safety and tolerability = assay type: in vivo, human; details: n = 6
How it was run: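 Randomized, double-blind, placebo-controlled; cohorts of 8 (6:2) healthy adults given oral solution daily for a planned 14 days after ≥8 h fast, confined on site days −3 to 15 plus 1 follow-up day. Monitoring covered AEs, physical examination, BMI, vital signs, ECG and clinical laboratory tests. Subjects with ≥1 treatment-emergent AE counted across all subjects receiving at least one dose.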

[4] = day 14, 400 mg dose (range 100‐400 mg QD)

Structure (SMILES): O=C(c1cccnc1-c1ccncc1)N1CCC(O)(Cc2ccccc2)CC1 [Soticlestat, soticlestat]
- increase in AUCτ at steady state (accumulation ratio based on AUC) ([1]; 300 mg QD for 14 days): ~1.42 fold
- increase in C max at steady state (day 14 vs day 1) ([1]; 300 mg QD for 14 days): approximately 1.74 fold
- accumulation ratio based on AUC ([1]; 400 mg QD): 1.20
- dose proportionality of steady‐state exposure ([1]; 100‐400 mg QD, 14 days): slightly greater than dose‐proportional
- increase in single‐dose mean AUC∞ over 6‐fold dose range ([1]; day 1, 100‐600 mg): 9.35 fold
- increase in single‐dose mean C max over 6‐fold dose range ([1]; day 1, 100‐600 mg): 6.55 fold
- time‐dependent effect of PK on repeat dosing ([1]; day 1 vs day 14): not apparent
- increase in mean AUCτ over 4‐fold dose range ([1]; day 14, 100‐400 mg QD): 6.12 fold
- increase in mean C max over 4‐fold dose range ([1]; day 14, 100‐400 mg QD): 6.08 fold
- half-life ([1]; elimination half‐life, overall, as summarised in abstract): ~4 h
- half-life ([1]; mean half‐life, at 300 mg QD and 400 mg QD): ~4 h
- half-life ([1]; mean terminal elimination half‐life (t ½z), range across groups, day 1 and day 14, all doses): 3.49 to 4.83 h
- AUC ([1]; 100 mg, soticlestat 100 mg QD oral solution, day 1): 446 ng·h/mL
- AUC ([1]; 100 mg, soticlestat 100 mg QD oral solution, day 14): 458 ng·h/mL
- AUC ([1]; 300 mg, soticlestat 300 mg QD oral solution, day 1): 2030 ng·h/mL
- AUC ([1]; 300 mg, soticlestat 300 mg QD oral solution, day 14): 2690 ng·h/mL
- AUC ([1]; 400 mg, soticlestat 400 mg QD oral solution, day 1): 2500 ng·h/mL
- AUC ([1]; 400 mg, soticlestat 400 mg QD oral solution, day 14): 2800 ng·h/mL
- AUC ([1]; 600 mg, soticlestat 600 mg QD oral solution, day 1): 4180 ng·h/mL
- exposure accumulation on day 14 compared with day 1 ([1]; once‐daily dosing of 100 or 400 mg for 14 days): did not appear to result in exposure accumulation
- CL/F, mean (CV%) ([1]; soticlestat 100 mg QD oral solution, day 1): 248 (40.4) ^c L/h
- CL/F, mean (CV%) ([1]; soticlestat 100 mg QD oral solution, day 14): 234 (29.6) L/h
- CL/F, mean (CV%) ([1]; soticlestat 300 mg BID oral solution, day 1 after first dose): 232 (47.3) ^e L/h
- CL/F, mean (CV%) ([1]; soticlestat 300 mg QD oral solution, day 1): 185 (47.6) L/h
- CL/F, mean (CV%) ([1]; soticlestat 300 mg QD oral solution, day 14): 130 (43.9) L/h
- CL/F, mean (CV%) ([1]; soticlestat 400 mg QD oral solution, day 1): 187 (38.8) L/h
- CL/F, mean (CV%) ([1]; soticlestat 400 mg QD oral solution, day 14): 166 (44.4) L/h
- CL/F, mean (CV%) ([1]; soticlestat 600 mg QD oral solution, day 1): 194 (57.5) L/h
- dose proportionality of systemic exposure ([1]; single doses of 100‐600 mg QD): slightly greater than dose‐proportional
- tolerability of single doses ([2]; doses up to 1350 mg): well tolerated
- circulating levels of 24HC ([2]; single rising doses): dose‐dependent reduction
- soticlestat distribution in the brain (CH24H): substantially lower level of soticlestat distribution in the brain than wild‐type controls
- 24HC levels in the brain (24HC levels in the brain): dose‐dependent reduction in 24HC levels in the brain
- 24HC AUECτ, mean (CV%), percentage change from baseline (day −1) ([3]; AUECτ = AUEC12, 300 mg BID, day 1): −6.90 (−75.9) %
- 24HC AUECτ, mean (CV%), percentage change from baseline (day −1) ([3]; AUECτ = AUEC24, 100 mg QD, day 1): −8.15 (−45.4) %
- 24HC AUECτ, mean (CV%), percentage change from baseline (day −1) ([3]; AUECτ = AUEC24, 100 mg QD, day 14): −46.8 (−9.2) %
- 24HC AUECτ, mean (CV%), percentage change from baseline (day −1) ([3]; AUECτ = AUEC24, 300 mg QD, day 1): −12.7 (−36.5) %
- 24HC AUECτ, mean (CV%), percentage change from baseline (day −1) ([3]; AUECτ = AUEC24, 300 mg QD, day 14): −61.9 (−17.0) %
- 24HC AUECτ, mean (CV%), percentage change from baseline (day −1) ([3]; AUECτ = AUEC24, 400 mg QD, day 1): −11.7 (−34.5) %
- 24HC AUECτ, mean (CV%), percentage change from baseline (day −1) ([3]; AUECτ = AUEC24, 400 mg QD, day 14): −62.7 (−7.3) %
- 24HC AUECτ, mean (CV%), percentage change from baseline (day −1) ([3]; AUECτ = AUEC24, 600 mg QD, day 1): −14.0 (−27.9) %
- 24HC E t, mean (CV%), percentage change from baseline (day −1) ([3]; E t = E 12, 300 mg BID, day 1): −10.5 (−63.8) %
- 24HC E t, mean (CV%), percentage change from baseline (day −1) ([3]; E t = E 24, 100 mg QD, day 1): −20.9 (−49.0) %
- 24HC E t, mean (CV%), percentage change from baseline (day −1) ([3]; E t = E 24, 100 mg QD, day 14): −49.1 (−11.9) %
- 24HC E t, mean (CV%), percentage change from baseline (day −1) ([3]; E t = E 24, 300 mg QD, day 1): −22.4 (−19.5) %
- 24HC E t, mean (CV%), percentage change from baseline (day −1) ([3]; E t = E 24, 300 mg QD, day 14): −63.8 (−19.3) %
- 24HC E t, mean (CV%), percentage change from baseline (day −1) ([3]; E t = E 24, 400 mg QD, day 1): −28.4 (−28.1) %
- 24HC E t, mean (CV%), percentage change from baseline (day −1) ([3]; E t = E 24, 400 mg QD, day 14): −65.6 (−6.0) %
- 24HC E t, mean (CV%), percentage change from baseline (day −1) ([3]; E t = E 24, 600 mg QD, day 1): −30.6 (−41.0) %
- maximum decrease from baseline in 24HC AUEC24 [3, 4]: 62.66%
- maximum decrease from baseline in 24HC E24 [3, 4]: 65.59%
- Number of subjects (%) with SAEs (Safety and tolerability; 100 mg QD): 0
- Number of subjects (%) with TEAEs (Safety and tolerability; 100 mg QD): 0
- Number of subjects (%) with TEAEs: Leading to discontinuation (Safety and tolerability; 100 mg QD): 0
- Number of subjects (%) with TEAEs: Mild (Safety and tolerability; 100 mg QD): 0
- Number of subjects (%) with TEAEs: Moderate (Safety and tolerability; 100 mg QD): 0
- Number of subjects (%) with TEAEs: Not related (Safety and tolerability; 100 mg QD): 0
- Number of subjects (%) with TEAEs: Related (Safety and tolerability; 100 mg QD): 0
- Number of subjects (%) with TEAEs: Severe (Safety and tolerability; 100 mg QD): 0
- Number of subjects (%): Deaths (Safety and tolerability; 100 mg QD): 0
- Number of subjects (%) with SAEs (Safety and tolerability; 300 mg BID): 0
- Number of subjects (%) with TEAEs (Safety and tolerability; 300 mg BID): 5 (83.3)
- Number of subjects (%) with TEAEs: Leading to discontinuation (Safety and tolerability; 300 mg BID): 1 (16.7)
- Number of subjects (%) with TEAEs: Mild (Safety and tolerability; 300 mg BID): 5 (83.3)
- Number of subjects (%) with TEAEs: Moderate (Safety and tolerability; 300 mg BID): 0
- Number of subjects (%) with TEAEs: Not related (Safety and tolerability; 300 mg BID): 0
- Number of subjects (%) with TEAEs: Related (Safety and tolerability; 300 mg BID): 5 (83.3)
- Number of subjects (%) with TEAEs: Severe (Safety and tolerability; 300 mg BID): 0

— publication PMC9305210 (British Journal of Clinical Pharmacology, 2022)
